ChEMBL document CHEMBL1152827, “Bis-pyrazolines: synthesis, characterization and antiamoebic activity as inhibitors of growth of Entamoeba histolytica” (Eur J Med Chem, 2009)

Tests used:
Entamoeba histolytica = test: Antiamoebic activity against Entamoeba histolytica HM-1:IMSS trophozoites after 72 hrs by microdilution method; assay type: functional, organism-based
Procedure, shortened: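 E. histolytica HM1:IMSS trophozoites grown in TYIS-33 medium. Compounds dissolved in DMSO, diluted in medium to 1 mg/ml, then two-fold serial dilutions. Inoculum 1.7 × 10⁴ organisms/well. Plates gassed with N₂ and held at 37 °C for 72 h. Amoebae fixed in cold MeOH and stained with eosin, dye released with 0.1 N NaOH, OD read at 490 nm. Percent inhibition plotted against log dose; IC50 from linear regression.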

[1] = Cytotoxicity against human kidney epithelial cells after 44 hrs by MTT assay; assay type: cell-based; conditions: Epithelial cell
[2] = Selectivity index, ratio of IC50 for human kidney epithelial cells to IC50 for Entamoeba histolytica HM-1:IMSS trophozoites; set-up: species or system Epithelial cell
Procedure, shortened: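 Safety index calculated as IC50 in human kidney epithelial cells (MTT, 44 h plus 4 h) divided by IC50 against E. histolytica HM1:IMSS (72 h eosin-stained microdilution assay).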

Row | IC50 (Entamoeba histolytica) [nM] | Compound | IC50 [1] [nM] | Ratio IC50 [2]
1 | > 1800 | S=C(N1CCCC1)N1N=C(c2ccccc2)CC1c1ccc(C2CC(c3ccccc3)=NN2C(=S)N2CCCC2)cc1 (configuration not stated) | > 90000 | >50
2 | 420 | O=[N+]([O-])c1ccc(NC(=S)N2N=C(c3ccccc3)CC2c2ccc(C3CC(c4ccccc4)=NN3C(=S)Nc3ccc([N+](=O)[O-])cc3)cc2)cc1 (configuration not stated) | > 90000 | >214
3 | > 1800 | S=C(NC1CCCC1)N1N=C(c2ccccc2)CC1c1ccc(C2CC(c3ccccc3)=NN2C(=S)NC2CCCC2)cc1 (configuration not stated) | > 90000 | >50
4 | 920 | S=C(NC1CCCCCCC1)N1N=C(c2ccccc2)CC1c1ccc(C2CC(c3ccccc3)=NN2C(=S)NC2CCCCCCC2)cc1 (configuration not stated) | > 90000 | >97.8
5 | 1570 | NC(=S)N1N=C(c2ccccc2)CC1c1ccc(C2CC(c3ccccc3)=NN2C(N)=S)cc1 (configuration not stated) | > 90000 | >57.3
6 | > 1800 | Cc1cccc(NC(=S)N2N=C(c3ccccc3)CC2c2ccc(C3CC(c4ccccc4)=NN3C(=S)Nc3cccc(C)c3)cc2)c1 (configuration not stated) | > 90000 | >50
7 | 620 | Fc1ccc(NC(=S)N2N=C(c3ccccc3)CC2c2ccc(C3CC(c4ccccc4)=NN3C(=S)Nc3ccc(F)cc3F)cc2)c(F)c1 (configuration not stated) | > 90000 | >145
8 | 1160 | S=C(NC1CCCCC1)N1N=C(c2ccccc2)CC1c1ccc(C2CC(c3ccccc3)=NN2C(=S)NC2CCCCC2)cc1 (configuration not stated) | > 90000 | >77.6
9 | > 1800 | Cc1ccc(NC(=S)N2N=C(c3ccccc3)CC2c2ccc(C3CC(c4ccccc4)=NN3C(=S)Nc3ccc(C)cc3)cc2)cc1 (configuration not stated) | > 90000 | >50
10 | > 1800 | CN(Cc1ccccc1)C(=S)N1N=C(c2ccccc2)CC1c1ccc(C2CC(c3ccccc3)=NN2C(=S)N(C)Cc2ccccc2)cc1 (configuration not stated) | > 90000 | >50
11 |  | Cc1ncc([N+](=O)[O-])n1CCO [METRONIDAZOLE] | > 100000 | >55.55
